The values that follow come from article PMC3580954 (Biopolymers, 2013).

Holding throughout (format): cell-based
Holding throughout (details): SD

The target of one assay is T1, W^2.71A PrRP receptor (Homo sapiens, UniProt P49683, W127A).
T1 sequence (P49683 1-370 W127A): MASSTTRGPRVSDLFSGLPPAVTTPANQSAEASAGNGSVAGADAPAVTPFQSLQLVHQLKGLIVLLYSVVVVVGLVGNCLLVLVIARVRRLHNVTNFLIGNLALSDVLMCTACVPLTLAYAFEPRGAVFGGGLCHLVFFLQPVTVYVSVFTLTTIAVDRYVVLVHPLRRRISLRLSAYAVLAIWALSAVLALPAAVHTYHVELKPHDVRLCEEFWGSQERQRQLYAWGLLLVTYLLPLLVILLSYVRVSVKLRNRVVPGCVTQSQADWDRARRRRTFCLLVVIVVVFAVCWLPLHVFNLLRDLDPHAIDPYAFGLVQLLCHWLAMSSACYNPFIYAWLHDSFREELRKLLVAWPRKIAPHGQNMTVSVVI
Nature of the assay: IP accumulation assay, W^2.71A receptor mutant. A digest of the protocol:
(§1)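 COS-7 cells were transiently transfected with 0.4 µg plasmid of human PrRP receptor or its site-directed mutant, C-terminally fused to EYFP. One day after transfection and 16 h before stimulation, cells were labelled with 2 µCi/mL [³H]myo-inositol. They were then stimulated with increasing peptide concentrations for 1 h at 37°C in DMEM with 10 mM LiCl, and lysed in 0.1 M NaOH. IP was separated by anion exchange and counted by scintillation. EC50 came from concentration-response curves; runs were in duplicate, repeated ≥2 times.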

The target in another assay is T2, R^2.69A PrRP receptor (Homo sapiens, UniProt P49683, R125A).
T2 sequence (P49683 1-370 R125A): T1 sequence (P49683 1-370 W127A) with R125A, A127W
Nature of the assay: IP accumulation assay, R^2.69A receptor mutant.

The target in a further assay is T3, Y^2.64A PrRP receptor (Homo sapiens, UniProt P49683, Y120A).
T3 sequence (P49683 1-370 Y120A): T1 sequence (P49683 1-370 W127A) with Y120A, A127W
Nature of the assay: IP accumulation assay, Y^2.64A receptor mutant. In a few lines: as §1

The target in a further assay is T4, E^2.67A PrRP receptor (Homo sapiens, UniProt P49683, E123A).
T4 sequence (P49683 1-370 E123A): T1 sequence (P49683 1-370 W127A) with E123A, A127W
The assay is described as follows: IP accumulation assay, E^2.67A receptor mutant.

For the next assay, the target named is T5, F^2.66A PrRP receptor (Homo sapiens, UniProt P49683, F122A).
T5 sequence (P49683 1-370 F122A): T1 sequence (P49683 1-370 W127A) with F122A, A127W
Nature of the assay: IP accumulation assay, F^2.66A receptor mutant.

Another assay addresses T6, F^2.73A PrRP receptor (Homo sapiens, UniProt P49683, F129A).
T6 sequence (P49683 1-370 F129A): T1 sequence (P49683 1-370 W127A) with A127W, F129A
Nature of the assay: IP accumulation assay, F^2.73A receptor mutant.

For a further assay, the target named is T7, wt hPrRP receptor (Homo sapiens, UniProt P49683).
T7 sequence (P49683 1-370): T1 sequence (P49683 1-370 W127A) with A127W
The assay is described as follows: Signal transduction. In a few lines: as §1

Molecules are shown by their SMILES. Substitutions are numbered along the chain they refer to. Residues, ends and D or L forms follow the SMILES beside them.

For `CC[C@H](C)[C@H](NC(=O)CNC(=O)[C@H](CCCNC(=N)N)NC(=O)[C@H](CO)NC(=O)[C@H](C)NC(=O)[C@H](Cc1ccc(O)cc1)NC(=O)[C@H](Cc1c[nH]c2ccccc12)NC(=O)[C@H](C)NC(=O)[C@@H]1CCCN1C(=O)[C@H](CC(N)=O)NC(=O)[C@@H](NC(=O)[C@H](CC(=O)O)NC(=O)[C@@H]1CCCN1C(=O)[C@@H](N)[C@@H](C)O)[C@@H](C)CC)C(=O)N[C@@H](CCCNC(=N)N)C(=O)N1CCC[C@H]1C(=O)N[C@H](C(=O)NCC(=O)N[C@@H](CCCNC(=N)N)C(=O)N[C@@H](Cc1ccccc1)C(N)=O)C(C)C` [PrRP20] (H-TPDINPAWYASRGIRPVGRF-NH2), the EC50 was found to be 593 ± 78 nM on W^2.71A PrRP receptor; 4.2 ± 2.5 nM at R^2.69A PrRP receptor; 50 ± 7.5 nM on Y^2.64A PrRP receptor; 7.2 ± 3.4 nM at E^2.67A PrRP receptor; 6.2 ± 3.3 nM on F^2.66A PrRP receptor; 4.4 ± 2 nM at F^2.73A PrRP receptor. Besides, the EC50 at wt hPrRP receptor came out at 2.2 ± 0.3 nM.
